Assay outcomes: PubChem BioAssay, several laboratories
Runt-SMMHC FRET – inhibitors of RUNX1 Runt–CBFb-SMMHC binding, primary screen, biochemical, FRET, Cerulean-Runt, Venus-CBFb-SMMHC, uHTS | Runt-related transcription factor 1 (Homo sapiens) + Core-binding factor subunit beta … | Cerulean-Runt/Venus-CBFb-SMMHC FRET ratio 530/480, 1 h | inhibition, % at 20 µM | hit rate 0.74% among 220,000 | AID 1434, 2008;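 active = mean inhibition across duplicate retests at 20 µM reaching about 50%, limit read from the data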;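 note: 0% = DMSO wells and 100% = wells with excess untagged CBFb-SMMHC; inhibitors lower the FRET ratio by blocking Runt binding to CBFb-SMMHC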
Target sequence (Q01196 whole entry, looked up): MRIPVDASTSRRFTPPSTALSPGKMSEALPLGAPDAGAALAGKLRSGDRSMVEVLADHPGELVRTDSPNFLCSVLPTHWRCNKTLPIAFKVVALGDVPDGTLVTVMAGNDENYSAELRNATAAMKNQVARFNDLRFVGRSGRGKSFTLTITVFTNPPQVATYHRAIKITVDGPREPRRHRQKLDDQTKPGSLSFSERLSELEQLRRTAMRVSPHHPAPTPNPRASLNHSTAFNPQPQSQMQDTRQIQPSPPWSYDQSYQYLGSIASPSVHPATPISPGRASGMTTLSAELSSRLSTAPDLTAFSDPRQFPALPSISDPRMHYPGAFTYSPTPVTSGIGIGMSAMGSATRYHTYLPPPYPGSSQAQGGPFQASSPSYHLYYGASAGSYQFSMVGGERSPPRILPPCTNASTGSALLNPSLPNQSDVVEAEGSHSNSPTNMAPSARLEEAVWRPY
Target sequence (Q13951 whole entry, looked up): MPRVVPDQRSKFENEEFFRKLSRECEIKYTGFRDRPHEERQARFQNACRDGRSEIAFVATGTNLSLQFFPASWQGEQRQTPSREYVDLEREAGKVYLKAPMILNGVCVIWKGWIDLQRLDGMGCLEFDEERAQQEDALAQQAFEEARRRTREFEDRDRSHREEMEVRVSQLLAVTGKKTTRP
IMP-1 inhibitor – IMP-1 metallo-beta-lactamase inhibitors, primary screen, biochemical, epi-absorbance readout, Pseudomonas aeruginosa enzyme. metallo-beta-lactamase IMP-1 (Pseudomonas aeruginosa). purified IMP-1, nitrocefin hydrolysis, epi-absorbance fluorescence. inhibition, % at 5.6 µM. hit rate 0.45% among 290,000. AID 1556, 2009;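 active = inhibition above the mean plus 3 SD of all compounds in the same screening run, cut at about 4.5% in these data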;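 note: 0% = IMP-1 with DMSO and 100% = DMSO wells lacking enzyme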
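system = purified recombinant IMP-1 beta-lactamase | amount = 0.2 nM IMP-1, as dispensed | medium = HEPES buffer pH 7.1 with ZnSO4 and Brij 35 | times = 25 °C, 15 min preincubation, 25 min reaction | detection = plate fluorescence quenching by hydrolysis product, ex 480/em 530 nm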
Runt-CBFb FRET – inhibitors of RUNX1 Runt–CBFb binding, primary screen, biochemical, FRET, Cerulean-Runt, Venus-CBFb, uHTS | inhibition, % at 20 µM | Runt-related transcription factor 1 (Homo sapiens) + Core-binding factor subunit beta … | AID 1496, 2009 | Cerulean-Runt/Venus-CBFb FRET ratio 530/480, 1 h | hit rate 0.46% among 220,000;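 active = inhibition over about 50% at 20 µM in the single-dose screen, limit read from the data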;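 note: 0% = DMSO wells and 100% = excess unlabeled CBFb competitor control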
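System: Cerulean-labeled Runt domain protein | Quantity: 100 nM of each labeled protein | Schedule: 1 h compound exposure, room temperature | Detection: Fluorescence energy transfer, 422 nm excitation, 530/480 nm emission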
RanGTP-Impb inh – inhibitors of RanGTP-importin-beta interaction, primary screen, biochemical, FRET, CFP-Ran, YFP-importin-beta, homogeneous. cell-free CFP-Ran/YFP-importin-beta FRET ratio. inhibition, % (no concentration beside the values). hit rate 1.1% among 300,000;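 active = more than half of the replicate wells show a fall in the fluorescence ratio signal beyond about 16%, limit read from the data, passing the limit was not always enough; inconclusive = exactly half of the replicate wells pass the set limit; inactive = fewer than half of replicates pass the limit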;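 note: 0% = DMSO wells and 100% = Ran loaded with GDP instead of GTP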
VIM-2 inhibitor – VIM-2 metallo-beta-lactamase inhibitors, primary screen, biochemical, epi-absorbance readout, Pseudomonas aeruginosa enzyme | purified VIM-2, nitrocefin hydrolysis, epi-absorbance fluorescence | inhibition, % at 5.6 µM | hit rate 0.89% among 290,000;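 active = inhibition above the mean of all tested compounds plus 3 SD, cutoff set per screening run, cut at about 7.5% in these data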;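 note: red hydrolysis product quenches plate fluorescence so inhibitors raise well fluorescence; 0% = enzyme with DMSO and 100% = DMSO without enzyme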
* hit, by the source's call; ! = not confirmed by another sample. A selection: hits, their analogues and other compounds. The true share with any hit is near 2.6%.

Results for O=C(O)C(=O)/C(=C\c1cccc2ccccc12)c1ccc2ccccc2n1 ?
Runt-SMMHC FRET: 80*; IMP-1 inhibitor: -2; Runt-CBFb FRET: 19; RanGTP-Impb inh: 63*; VIM-2 inhibitor: -2

What do the screens show for `CNc1ccc([N+](=O)[O-])cc1-c1nc2ccccc2[nH]c1=O`?
Runt-SMMHC FRET: -1; IMP-1 inhibitor: -3; Runt-CBFb FRET: -5; RanGTP-Impb inh: 5; VIM-2 inhibitor: -2

What do the screens show for `CC(C)N1CCc2c(sc(NC(=O)CCc3ccccc3)c2C(N)=O)C1`?
Runt-SMMHC FRET: 92*; IMP-1 inhibitor: -6; Runt-CBFb FRET: 78*; RanGTP-Impb inh: 130*; VIM-2 inhibitor: -5

What do the screens show for `Cc1ccc(C(C(=O)NCC2CCCO2)N(C(=O)c2snc(C(N)=O)c2N)c2ccc(C)c(C)c2)o1` (stereo not drawn)?
IMP-1 inhibitor: 0; RanGTP-Impb inh: 0; VIM-2 inhibitor: 2

What do the screens show for `O=[N+]([O-])c1ccccc1/C=C/C=N/n1c(-c2ccco2)n[nH]c1=S`?
Runt-SMMHC FRET: 10; IMP-1 inhibitor: -2; Runt-CBFb FRET: 10; RanGTP-Impb inh: -1; VIM-2 inhibitor: 9.8*

How did CCCn1nc(NC(=O)c2ccccn2)c2cc3cc(C)ccc3nc21 do in these assays?
Runt-SMMHC FRET: 94*; IMP-1 inhibitor: -6; Runt-CBFb FRET: 48; RanGTP-Impb inh: 103*; VIM-2 inhibitor: -3

What do the screens show for `Cc1ccc(C2C(C(=O)c3cccs3)=C(O)C(=O)N2c2nnc(C)s2)cc1` (stereo not drawn)?
Runt-SMMHC FRET: -48; IMP-1 inhibitor: 20*; Runt-CBFb FRET: -5; RanGTP-Impb inh: -1; VIM-2 inhibitor: 20*

How did CN(C)CCNC(=O)C1(O)c2cc(Br)ccc2NC(=O)N1c1ccc(Cl)cc1 (stereo not drawn) do in these assays?
IMP-1 inhibitor: -4; RanGTP-Impb inh: 1; VIM-2 inhibitor: -2

How did CCn1c(C)c(C(C)=O)c(N2CCN(c3ccc(OC)cc3)CC2)nc1=S do in these assays?
Runt-SMMHC FRET: -39; IMP-1 inhibitor: -2; Runt-CBFb FRET: 9; RanGTP-Impb inh: 84*; VIM-2 inhibitor: 2

What do the screens show for `COc1ccc(S(=O)(=O)Nc2cc(C(C)C)c(O)cc2C)cc1`?
Runt-SMMHC FRET: -1; IMP-1 inhibitor: 2; Runt-CBFb FRET: -1; RanGTP-Impb inh: -1; VIM-2 inhibitor: 1

What do the screens show for `CC(C)(C)CC(=O)Nc1cccc2c1CCCC2`?
Runt-SMMHC FRET: 2; IMP-1 inhibitor: 6.9*; Runt-CBFb FRET: -1; RanGTP-Impb inh: -3; VIM-2 inhibitor: -1

Results for CC(C)(C)C(=O)C(Oc1cccc2nonc12)n1cncn1 (stereo not drawn) ?
Runt-SMMHC FRET: 0; IMP-1 inhibitor: 35*; Runt-CBFb FRET: -2; RanGTP-Impb inh: 1; VIM-2 inhibitor: -2

What do the screens show for `CCOC(=O)c1cnc2ccc(Br)cc2c1NCCCN1CCOCC1`?
IMP-1 inhibitor: -4; RanGTP-Impb inh: -3; VIM-2 inhibitor: 3

How did Cc1cccc(C(=O)N=c2sccn2C)c1[N+](=O)[O-] do in these assays?
IMP-1 inhibitor: -1; RanGTP-Impb inh: 1; VIM-2 inhibitor: 0

Results for CN(C)c1cccc(C(=O)NCCCSc2ccccc2)c1 ?
IMP-1 inhibitor: -1; RanGTP-Impb inh: 0; VIM-2 inhibitor: 0

What do the screens show for `CCCCCNC(=O)Cn1c(=O)c2c(ncn2CC(C)C)n(Cc2ccccc2)c1=O`?
IMP-1 inhibitor: -1; RanGTP-Impb inh: -2; VIM-2 inhibitor: -2

Results for Cc1ccccc1-n1nc2c(c1NC(=O)CC(C)C)CS(=O)C2 (stereo not drawn) ?
IMP-1 inhibitor: -1; RanGTP-Impb inh: inconclusive; VIM-2 inhibitor: -2

Results for CCCN1C2=C(C(=O)CC(C)(C)C2)C(c2ccc(F)cc2)C2=C1c1ccccc1C2=O (stereo not drawn) ?
Runt-SMMHC FRET: -3; IMP-1 inhibitor: -3; Runt-CBFb FRET: -2; RanGTP-Impb inh: 3; VIM-2 inhibitor: -1

What do the screens show for `Cc1noc(C)c1S(=O)(=O)N(Cc1ccccc1)C(C)C`?
Runt-SMMHC FRET: 0; IMP-1 inhibitor: -2; Runt-CBFb FRET: 1; RanGTP-Impb inh: inconclusive; VIM-2 inhibitor: -2

How did COc1ccc(-c2csc(-n3ncc(-c4ccccn4)c3N)n2)cc1 do in these assays?
Runt-SMMHC FRET: -3; IMP-1 inhibitor: -3; Runt-CBFb FRET: -1; RanGTP-Impb inh: 0; VIM-2 inhibitor: -1

Results for CCCN(CCC)CCCNC(=O)c1cc2c(=O)[nH]c3ccccc3c2n1C ?
Runt-SMMHC FRET: 2; IMP-1 inhibitor: -1; Runt-CBFb FRET: 1; VIM-2 inhibitor: 8.9*

How did CCn1nc(C)cc1Nc1ccccc1 do in these assays?
Runt-SMMHC FRET: -4; IMP-1 inhibitor: -3; Runt-CBFb FRET: 2; RanGTP-Impb inh: 37*; VIM-2 inhibitor: -1

Results for CC1(C)CC(=O)C2=C(C1)OC1=C(C(=O)CC(C)(C)C1)C2c1ccc(O)c([N+](=O)[O-])c1 ?
Runt-SMMHC FRET: -1; IMP-1 inhibitor: 0; Runt-CBFb FRET: -3; RanGTP-Impb inh: 0; VIM-2 inhibitor: 1

How did Cc1c(C(=O)O)sc2[nH]c(=O)n(Cc3ccccc3)c(=O)c12 do in these assays?
IMP-1 inhibitor: -2; RanGTP-Impb inh: 3; VIM-2 inhibitor: -2

Results for Cc1ccc(N(C(=O)CNC(=O)c2ccco2)C(C(=O)NC2CCCCC2)c2ccncc2)cc1F (stereo not drawn) ?
IMP-1 inhibitor: -4; RanGTP-Impb inh: 1; VIM-2 inhibitor: -1

What do the screens show for `O=C(O)c1c2c(nc3ccccc13)/C(=C/c1c(F)cccc1F)CCC2`?
IMP-1 inhibitor: -2; RanGTP-Impb inh: 75*; VIM-2 inhibitor: 0

How did COc1ccccc1CN1CCC(n2nccc2NC(=O)CCc2ccccc2)CC1 do in these assays?
IMP-1 inhibitor: -3; RanGTP-Impb inh: -2; VIM-2 inhibitor: -1

How did CCn1c(=O)c2cc(C(=O)NCCCOC)sc2c2ccccc21 do in these assays?
IMP-1 inhibitor: -2; RanGTP-Impb inh: 1; VIM-2 inhibitor: 9.0*

Results for N#CCCn1c(SCC(=O)NCC2CCCO2)nc2ccccc21 (stereo not drawn) ?
Runt-SMMHC FRET: 2; IMP-1 inhibitor: -4; Runt-CBFb FRET: 0; RanGTP-Impb inh: 4; VIM-2 inhibitor: -1

Results for CCOC(=O)C1CCN(C(=O)c2ccc3nc(-c4ccc(OC)cc4)c(-c4ccc(OC)cc4)nc3c2)CC1 ?
IMP-1 inhibitor: -2; RanGTP-Impb inh: 24*; VIM-2 inhibitor: -1

Results for COc1ccc(-c2nc(C(=O)NCCCN3CCOCC3)cc3c2[nH]c2ccccc23)cc1OC ?
IMP-1 inhibitor: -2; RanGTP-Impb inh: 6; VIM-2 inhibitor: 12*
